Measurements as given in ChEMBL document CHEMBL4393694, “A multifunctional therapeutic approach: Synthesis, biological evaluation, crystal structure and molecular docking of diversified 1H-pyrazolo[3,4-b]pyridine derivatives against Alzheimer's disease” (Eur J Med Chem, 2019).
The source made the active and inactive calls. The calls are words filed in the database; no cut-off is given here.

What was measured:
Acetylcholinesterase = Acetylcholinesterase (Electrophorus electricus, UniProt O42275); assay: Inhibition of electric eel AChE using acetylthiocholine iodide as substrate preincubated for 5 mins followed by substrate addition measured after 5 mins by Ellman's method
Cholinesterase = Cholinesterase (Equus caballus, UniProt P81908); assay: Inhibition of equine serum BuChE using butyrylthiocholine iodide as substrate pretreated for 5 mins followed by substrate addition measured after 5 mins by Ellman's method
Outline: (§1)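 Ellman assay in phosphate buffer pH 8.0. AChE (0.22 U/mL) or BuChE (0.06 U/mL) preincubated 5 min with inhibitor (0.01–100 μM final). DTNB then added, and the reaction started with ATC or BTC (0.075 M solution). IC50 reported as mean ± SD. Selectivity is IC50(BuChE)/IC50(AChE).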

[1] = Selectivity index, ratio of IC50 for equine serum BChE to IC50 for electric eel AChE
Outline: as §1, with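 “solution). Absorbance read at 412 nm, 25 °C, 5 min after substrate.” for “solution).”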

[2] = biological target: T1, Amyloid-beta precursor protein (Homo sapiens, UniProt P05067); assay: Inhibition of self-mediated amyloid beta (1 to 42) (unknown origin) aggregation at 25 uM incubated for 48 hrs by thioflavin-T fluorescence assay relative to control
Outline: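 HFIP-pretreated Aβ1-42 taken up in DMSO (5 mM stock), diluted in 50 mM phosphate pH 7.4 (100 μM final). Incubated 48 h at 37 °C with or without compound at 25 μM. Samples diluted to 200 μl with 50 mM glycine-NaOH pH 8.0 and read by ThT fluorescence. Percent inhibition reported as mean ± SD.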

[3] = Antioxidant activity assessed as AAPH-induced radical scavenging activity by measuring trolox equivalents for oxygen radical absorbance capacity measured up to 80 mins by ORAC-FL assay; format: functional
Outline: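 Fluorescein (70 nM final) with test compound at eight concentrations (1–8 μM) in 75 mM phosphate buffer pH 7.4, preincubated 15 min at 37 °C. AAPH (12 mM final) then added and fluorescence read (ex 485/em 520 nm) for 80 min. Net AUC over blank regressed against concentration and converted to Trolox equivalents by standard curve (Trolox = 1). At least three runs.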

[4] = biological target: T1, Amyloid-beta precursor protein; assay: Disaggregation of self-induced amyloid beta (1 to 42) (unknown origin) preformed fibrils measured after 24 hrs by ThT fluorescence assay relative to control
Outline: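 HFIP-pretreated Aβ1-42 taken up in DMSO (5 mM stock), diluted in 50 mM phosphate pH 7.4 (100 μM final). Peptide incubated 48 h at 37 °C, then compound or buffer added and incubated a further 24 h at 37 °C. Samples diluted to 200 μl with 50 mM glycine-NaOH pH 8.0 and read by ThT fluorescence. Peptide-free blanks run in parallel.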

[5] = Inhibition of Cu2+ induced amyloid beta (1 to 42) aggregation at 25 uM incubated for 24 hrs by Thioflavin T based fluorometric assay relative to control
Outline: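 Aβ1-42 was pretreated with HFIP, dried to a film, and held as a 5 mM DMSO stock. It was diluted in HEPES pH 6.6 with 150 μM NaCl, then incubated at 100 μM final with or without Cu2+ (100 μM final) for 48 h at 37 °C. Compounds were added at 25 μM final for 24 h at 37 °C. Samples (20 μL) were diluted to 200 μL glycine–NaOH (50 mM, pH 8.0) containing 5 μM ThT before reading fluorescence.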

[6] = biological target: T1, Amyloid-beta precursor protein; assay: Inhibition of self-mediated amyloid beta (1 to 42) (unknown origin) aggregation incubated for 48 hrs by thioflavin-T fluorescence assay
Outline: (§2)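 HFIP-pretreated Aβ1-42 from a DMSO stock was diluted in phosphate buffer (50 mM, pH 7.4). Peptide was incubated with or without inhibitor at 10, 15, 20 or 25 μM for 48 h at 37 °C. Samples were diluted to 200 μL with glycine–NaOH (50 mM, pH 8.0) and fibrils read by ThT fluorescence. Blanks lacking Aβ were run. IC50 was derived from the four concentrations.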

[7] = biological target: T1, Amyloid-beta precursor protein; assay: Inhibition of self-mediated amyloid beta (1 to 42) (unknown origin) fibril formation assessed as appearance of sparse fibrils at 25 uM after 48 hrs by transmission electron microscopic analysis
[8] = biological target: T1, Amyloid-beta precursor protein; assay: Inhibition of self-mediated amyloid beta (1 to 42) (unknown origin) aggregation at 10 uM incubated for 48 hrs by thioflavin-T fluorescence assay relative to control; outline: as §2
[9] = biological target: T1, Amyloid-beta precursor protein; assay: Inhibition of self-mediated amyloid beta (1 to 42) (unknown origin) aggregation at 15 uM incubated for 48 hrs by thioflavin-T fluorescence assay relative to control; outline: as §2
[10] = biological target: T1, Amyloid-beta precursor protein; assay: Inhibition of self-mediated amyloid beta (1 to 42) (unknown origin) aggregation at 20 uM incubated for 48 hrs by thioflavin-T fluorescence assay relative to control; outline: as §2
[11] = Inhibition of Cu2+ induced amyloid beta (1 to 42) aggregation assessed as fluorescence intensity at 25 uM incubated for 24 hrs by Thioflavin T based fluorometric assay (reference value: 606.64 +/- 36.11 a.u.)
[12] = Metal chelating activity assessed as compound-Fe2+ complex formation at 30 uM after 30 mins by UV-visible spectrophotometric analysis
Outline: (§3)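 UV absorption spectra (200–500 nm) were recorded over 30 min for compound (30 μM final) alone or with CuSO4 or FeSO4 (30 μM final). The medium was 20% (v/v) ethanol/buffer: 150 mM NaCl, 20 mM HEPES, pH 7.4.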

[13] = Metal chelating activity assessed as compound-Cu2+ complex formation at 30 uM after 30 mins by UV-visible spectrophotometric analysis; outline: as §3
[14] = biological target: Acetylcholinesterase (Electrophorus electricus) (UniProt O42275); assay: Mixed-type inhibition of electric eel AChE assessed as decreased Vmax with higher Km using varying levels of acetylthiocholine iodide as substrate pretreated for 5 mins followed by substrate addition by Lineweaver-Burk plot analysis
Outline: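 AChE kinetics by Ellman's method, with substrate varied at comparatively low concentrations. Inhibitor tested at 10, 20 and 40 nM. Inhibition type assigned from Lineweaver–Burk plots of 1/velocity versus 1/substrate.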

T1 sequence (P05067 whole entry): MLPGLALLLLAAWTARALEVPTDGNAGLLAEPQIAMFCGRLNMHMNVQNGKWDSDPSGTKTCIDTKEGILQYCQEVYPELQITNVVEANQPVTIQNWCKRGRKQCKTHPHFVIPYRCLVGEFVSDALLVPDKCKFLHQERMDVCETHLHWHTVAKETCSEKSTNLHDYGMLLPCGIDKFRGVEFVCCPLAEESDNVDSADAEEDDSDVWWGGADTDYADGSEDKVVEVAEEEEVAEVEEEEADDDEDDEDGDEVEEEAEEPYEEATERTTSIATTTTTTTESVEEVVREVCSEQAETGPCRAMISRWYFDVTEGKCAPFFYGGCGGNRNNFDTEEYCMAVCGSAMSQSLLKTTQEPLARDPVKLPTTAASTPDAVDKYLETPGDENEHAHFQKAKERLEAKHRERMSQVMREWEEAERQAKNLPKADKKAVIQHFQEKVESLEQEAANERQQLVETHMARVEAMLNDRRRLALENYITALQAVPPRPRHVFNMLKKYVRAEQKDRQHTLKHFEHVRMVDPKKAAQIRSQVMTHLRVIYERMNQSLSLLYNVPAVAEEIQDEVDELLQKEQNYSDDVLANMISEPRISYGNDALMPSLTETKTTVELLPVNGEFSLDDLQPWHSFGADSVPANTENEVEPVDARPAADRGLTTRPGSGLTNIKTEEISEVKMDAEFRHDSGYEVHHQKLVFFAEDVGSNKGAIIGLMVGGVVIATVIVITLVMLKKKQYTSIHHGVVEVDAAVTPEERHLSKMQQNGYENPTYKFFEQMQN
Sequence of Acetylcholinesterase (O42275 whole entry): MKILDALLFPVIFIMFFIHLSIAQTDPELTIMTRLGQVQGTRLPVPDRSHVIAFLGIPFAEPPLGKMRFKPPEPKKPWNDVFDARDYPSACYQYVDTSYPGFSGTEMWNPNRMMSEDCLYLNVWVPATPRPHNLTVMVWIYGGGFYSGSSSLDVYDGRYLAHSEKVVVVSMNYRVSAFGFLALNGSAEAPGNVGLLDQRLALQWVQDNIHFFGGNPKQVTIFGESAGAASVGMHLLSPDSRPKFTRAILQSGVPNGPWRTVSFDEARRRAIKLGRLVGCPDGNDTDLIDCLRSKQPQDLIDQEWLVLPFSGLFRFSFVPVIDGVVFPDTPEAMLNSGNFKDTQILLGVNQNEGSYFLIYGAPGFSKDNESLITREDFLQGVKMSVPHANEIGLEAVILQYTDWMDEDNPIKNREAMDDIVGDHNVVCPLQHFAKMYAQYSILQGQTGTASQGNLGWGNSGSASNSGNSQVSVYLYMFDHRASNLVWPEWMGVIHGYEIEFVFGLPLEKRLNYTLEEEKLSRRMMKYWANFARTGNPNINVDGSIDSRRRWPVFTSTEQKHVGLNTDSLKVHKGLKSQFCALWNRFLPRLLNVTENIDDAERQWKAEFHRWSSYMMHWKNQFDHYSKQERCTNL
Sequence of Cholinesterase (P81908 whole entry): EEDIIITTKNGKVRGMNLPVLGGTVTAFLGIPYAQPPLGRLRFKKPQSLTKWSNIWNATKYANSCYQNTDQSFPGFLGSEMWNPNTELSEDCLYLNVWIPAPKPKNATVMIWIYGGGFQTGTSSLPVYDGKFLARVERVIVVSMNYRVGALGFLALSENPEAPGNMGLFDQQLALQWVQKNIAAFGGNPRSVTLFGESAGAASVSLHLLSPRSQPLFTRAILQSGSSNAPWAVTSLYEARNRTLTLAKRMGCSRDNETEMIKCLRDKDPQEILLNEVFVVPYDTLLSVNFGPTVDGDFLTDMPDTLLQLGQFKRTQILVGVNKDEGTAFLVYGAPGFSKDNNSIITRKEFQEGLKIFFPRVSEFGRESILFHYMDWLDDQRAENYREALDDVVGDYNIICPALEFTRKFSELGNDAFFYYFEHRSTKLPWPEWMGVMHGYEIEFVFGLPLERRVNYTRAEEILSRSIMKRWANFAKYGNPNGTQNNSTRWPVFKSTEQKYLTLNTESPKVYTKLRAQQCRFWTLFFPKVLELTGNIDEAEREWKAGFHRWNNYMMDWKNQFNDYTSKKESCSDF
Sequence of Acetylcholinesterase (Electrophorus electricus) (O42275 24-633 limits assumed): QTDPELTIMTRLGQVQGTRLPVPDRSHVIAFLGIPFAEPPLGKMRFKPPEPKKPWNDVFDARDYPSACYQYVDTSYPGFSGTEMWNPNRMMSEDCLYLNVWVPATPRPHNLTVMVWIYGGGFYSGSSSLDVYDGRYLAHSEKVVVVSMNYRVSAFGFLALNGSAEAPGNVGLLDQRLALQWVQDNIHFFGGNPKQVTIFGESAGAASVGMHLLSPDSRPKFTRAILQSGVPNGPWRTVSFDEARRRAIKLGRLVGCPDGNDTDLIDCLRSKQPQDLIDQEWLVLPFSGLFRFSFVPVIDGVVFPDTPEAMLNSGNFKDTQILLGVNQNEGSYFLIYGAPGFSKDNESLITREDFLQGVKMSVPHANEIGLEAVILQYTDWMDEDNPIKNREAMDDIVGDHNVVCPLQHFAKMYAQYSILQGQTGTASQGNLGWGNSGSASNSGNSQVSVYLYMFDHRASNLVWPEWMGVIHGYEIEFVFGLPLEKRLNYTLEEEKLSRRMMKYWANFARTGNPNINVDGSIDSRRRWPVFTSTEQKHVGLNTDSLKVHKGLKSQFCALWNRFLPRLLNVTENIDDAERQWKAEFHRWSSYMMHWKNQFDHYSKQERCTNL

| Compound | IC50 (Acetylcholinesterase) | IC50 (Cholinesterase) | Ratio IC50 [1] | inhibition [2] | Activity [3] | Activity [4] | inhibition [5] | IC50 [6] | inhibition [7] | inhibition [8] | inhibition [9] | inhibition [10] | Flu intensity [11] | Activity [12] | Activity [13] | inhibition [14] |
| --- | --- | --- | --- | --- | --- | --- | --- | --- | --- | --- | --- | --- | --- | --- | --- | --- |
| CN1CCN(CC(=O)Nc2n[nH]c3ncccc23)CC1 | 0.0049 µM | > 100 µM | > 20400 | 50.9% | 0.362 µMequiv/µM |  |  |  |  |  |  |  |  |  |  |  |
| CCOC(=O)c1cnc2ccc(C)cc2c1N1CCN(CC(=O)Nc2n[nH]c3ncccc23)CC1 | > 100 µM | > 100 µM |  | 69.3% | 0.271 µMequiv/µM | 52.1% |  |  |  |  |  |  |  |  |  |  |
| N#Cc1cccnc1N1CCN(CC(=O)Nc2n[nH]c3ncccc23)CC1 | > 100 µM | > 100 µM |  | 40% | 0.163 µMequiv/µM |  |  |  |  |  |  |  |  |  |  |  |
| CCOC(=O)c1cnc2ccccc2c1N1CCN(CC(=O)Nc2n[nH]c3ncccc23)CC1 | > 100 µM | > 100 µM |  | 81.7% | 0.274 µMequiv/µM | 61.6% | 57% | 15.7 µM | Active | 28.6% | 43.8% | 84.1% | 261 a.u. | Active | Active |  |
| O=C(CN1CCCCC1)Nc1n[nH]c2ncccc12 | 0.0048 µM | > 100 µM | > 20800 | 50.6% | 0.65 µMequiv/µM |  |  |  |  |  |  |  |  |  |  |  |
| O=C(CN1CCN(CC(=O)Nc2n[nH]c3ncccc23)CC1)Nc1n[nH]c2ncccc12 | 0.045 µM | > 100 µM | > 2220 | 79.5% | 0.283 µMequiv/µM | 53.8% | 58.8% | 17.9 µM | Active | 3.9% | 39.9% | 58% | 250 a.u. | Active | Active | Active |
| COc1cc(/C=C/C(=O)CC(=O)/C=C/c2ccc(O)c(OC)c2)ccc1O |  |  |  |  |  |  | 45.2% |  | Active |  |  |  | 333 a.u. |  |  |  |
| O=C(CN1CCOCC1)Nc1n[nH]c2ncccc12 | 0.113 µM | > 100 µM | > 885 | 74.6% | 0.192 µMequiv/µM | 47.4% |  |  |  |  |  |  |  |  |  |  |
| O=C(CN1CCN(c2ccnc3cc(Cl)ccc23)CC1)Nc1n[nH]c2ncccc12 | 0.012 µM | > 100 µM | > 8330 | 23.6% | 0.286 µMequiv/µM |  |  |  |  |  |  |  |  |  |  |  |
| Cc1cc(N2CCN(CC(=O)Nc3n[nH]c4ncccc34)CC2)n2ncnc2n1 | 0.022 µM | > 100 µM | > 4550 | 43.4% | 0.216 µMequiv/µM |  |  |  |  |  |  |  |  |  |  |  |
